Reference: ChEMBL document CHEMBL1129736, “Bisphenolic compounds that enhance cell cation transport are found in commercial phenol red” (1996)

Legend:
[1] = K+ / Na+ ratio in HF(Human foreskin fibroblasts) cells; format: functional
HFF [2] = test: Effect of compound on K+ ion content of HFF (Human foreskin fibroblasts) Cells at 4.8 ug/mL; format: functional
HFF [3] = test: Effect of compound on Na+ ion content of HFF Cells at 4.8 ug/mL; format: functional, Homo sapiens
HFF [4] = test: Effect of compound on Na+ ion content of HFF (Human foreskin fibroblasts) Cells at 3 ug/mL; format: functional
HFF [5] = test: Effect of compound on K+ ion content of HFF (Human foreskin fibroblasts) Cells at 3 ug/mL; format: functional
HFF [6] = test: Effect of compound on K+ ion content of HFF (Human foreskin fibroblasts) Cells at 125 ng/mL; format: functional
HFF [7] = test: Effect of compound on Na+ ion content of HFF (Human foreskin fibroblasts) Cells at 125 ng/mL; format: functional
HFF [8] = test: Effect of compound on Na+ ion content of HFF (Human foreskin fibroblasts) Cells at 4.8 ug/mL; format: functional
How it was run: (§1)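 Human foreskin fibroblasts were grown in 6 cm dishes in DMEM with 10% FBS and antibiotics at 37 °C in CO2/air, pH 7.2-7.4, at 5 × 10⁵ to 2 × 10⁶ cells/dish. Medium was swapped for serum-free test solution by four rinses. Incubation was 45 min, or 30 min in expt III, at 37 °C. Dishes were washed six times with iced MgCl2 or MgSO4. Read-out was K⁺ or Na⁺ per dish (10⁸ × mol), mean of duplicate dishes.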

HFF [9] = test: Effect of compound on Na+ ion content of HFF (Human foreskin fibroblasts) Cells at 0.03 ug/mL; format: functional; how it was run: as §1
HFF [10] = test: Effect of compound on K+ ion content of HFF (Human foreskin fibroblasts) Cells at 0.03 ug/mL; format: functional; how it was run: as §1
HFF [11] = test: Effect of compound on Na+ ion content of HFF (Human foreskin fibroblasts) Cells at 0.1 ug/mL; format: functional; how it was run: as §1
HFF [12] = test: Effect of compound on K+ ion content of HFF (Human foreskin fibroblasts) Cells at 0.1 ug/mL; format: functional; how it was run: as §1
HFF [13] = test: Effect of compound on K+ ion content of HFF (Human foreskin fibroblasts) Cells at 0.3 ug/mL; format: functional; how it was run: as §1
HFF [14] = test: Effect of compound on Na+ ion content of HFF (Human foreskin fibroblasts) Cells at 0.3 ug/mL; format: functional; how it was run: as §1
HFF [15] = test: Effect of compound on Na+ ion content of HFF (Human foreskin fibroblasts) Cells at 10 ng/mL; format: functional; how it was run: as §1
HFF [16] = test: Effect of compound on Na+ ion content of HFF (Human foreskin fibroblasts) Cells at 30 ng/mL; format: functional; how it was run: as §1
HFF [17] = test: Effect of compound on K+ ion content of HFF (Human foreskin fibroblasts) Cells at 100 ng/mL; format: functional; how it was run: as §1
HFF [18] = test: Effect of compound on K+ ion content of HFF (Human foreskin fibroblasts) Cells at 30 ng/mL; format: functional; how it was run: as §1
[19] = K+ / Na+ ratio in HF(Human foreskin fibroblasts) cells at 100 ng/mL; format: functional
How it was run: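 HF cells were in 6 cm dishes at 5 × 10⁵ to 2 × 10⁶ cells/dish. Growth medium was replaced with serum-free test solution by four rapid rinses. Incubation was 45 min at 37 °C in CO2/air. Dishes were rinsed six times with iced 0.1 M MgCl2 and intracellular K⁺ and Na⁺ were assayed. The K⁺/Na⁺ ratio is the mean of duplicate dishes.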

HFF [20] = test: Effect of compound on K+ ion content of HFF (Human foreskin fibroblasts) Cells at 10 ng/mL; format: functional; how it was run: as §1
HFF [21] = test: Effect of compound on Na+ ion content of HFF (Human foreskin fibroblasts) Cells at 4.8 ug/mL (Expt II); format: functional; how it was run: as §1
HFF [22] = test: Effect of compound on Na+ ion content of HFF (Human foreskin fibroblasts) Cells at 2.4 ug/mL; format: functional; how it was run: as §1
HFF [23] = test: Effect of compound on K+ ion content of HFF (Human foreskin fibroblasts) Cells at 4.8 ug/mL (Expt II); format: functional; how it was run: as §1
HFF [24] = test: Effect of compound on K+ ion content of HFF (Human foreskin fibroblasts) Cells at 2.4 ug/mL; format: functional; how it was run: as §1
HFF [25] = test: Effect of compound on Na+ ion content of HFF (Human foreskin fibroblasts) Cells at 4.8 ug/mL (Expt III); format: functional; how it was run: as §1
HFF [26] = test: Effect of compound on K+ ion content of HFF (Human foreskin fibroblasts) Cells at 4.8 ug/mL (Expt III); format: functional; how it was run: as §1
HFF [27] = test: Effect of compound on K+ ion content of HFF (Human foreskin fibroblasts) Cells at 15.6 ng/mL; format: functional; how it was run: as §1
HFF [28] = test: Effect of compound on Na+ ion content of HFF (Human foreskin fibroblasts) Cells at 62.5 ng/mL; format: functional; how it was run: as §1
HFF [29] = test: Effect of compound on Na+ ion content of HFF (Human foreskin fibroblasts) Cells at 15.6 ng/mL; format: functional; how it was run: as §1
HFF [30] = test: Effect of compound on Na+ ion content of HFF (Human foreskin fibroblasts) Cells at 31 ng/mL; format: functional; how it was run: as §1
HFF [31] = test: Effect of compound on K+ ion content of HFF (Human foreskin fibroblasts) Cells at 31 ng/mL; format: functional; how it was run: as §1
HFF [32] = test: Effect of compound on K+ ion content of HFF (Human foreskin fibroblasts) Cells at 62.5 ng/mL; format: functional; how it was run: as §1

## COc1ccc(CCN(C)CCCC(C#N)(c2ccc(OC)c(OC)c2)C(C)C)cc1OC.Oc1ccc(C2(c3ccc(O)cc3)c3ccccc3Oc3ccccc32)cc1 (centres undefined)
[1]
  K+/Na+ ratio: 3.4
HFF [2]
  K+ Ion content: 370 nmol/dish
HFF [3]
  Na+ ion content: 1100000000

## COc1ccc(CCN(C)CCCC(C#N)(c2ccc(OC)c(OC)c2)C(C)C)cc1OC.Oc1ccc(C2(c3ccc(O)cc3)c3ccccc3-c3ccc(O)cc32)cc1 (centres undefined)
[1]
  K+/Na+ ratio: 0.71
HFF [4]
  Na+ ion content: 2100000000
HFF [5]
  K+ Ion content: 150 nmol/dish

## COc1ccc(CCN(C)CCCC(C#N)(c2ccc(OC)c(OC)c2)C(C)C)cc1OC.Oc1ccc(C2(c3ccc(O)cc3)c3ccccc3-c3cc(O)ccc32)cc1 (centres undefined)
[1]
  K+/Na+ ratio: 1.3
HFF [6]
  K+ Ion content: 2000000000
HFF [7]
  Na+ ion content: 1600000000

## C=C[C@H]1CN2CC[C@H]1C[C@H]2[C@H](O)c1ccnc2ccc(OC)cc12.Oc1ccc(C2(c3ccc(O)cc3)c3ccccc3Oc3ccccc32)cc1
[1]
  K+/Na+ ratio: 2.3
HFF [2]
  K+ Ion content: 270 nmol/dish
HFF [8]
  Na+ ion content: 1200000000

## Oc1ccc(C2(c3ccc(O)cc3)c3ccccc3-c3ccc(O)cc32)cc1
HFF [9]
  Na+ ion content: 350000000
HFF [10]
  K+ Ion content: 280 nmol/dish
HFF [11]
  Na+ ion content: 2400000000
HFF [12]
  K+ Ion content: 870000000
HFF [4]
  Na+ ion content: 3900000000
HFF [13]
  K+ Ion content: 38 nmol/dish
HFF [14]
  Na+ ion content: 3500000000
HFF [5]
  K+ Ion content: 55 nmol/dish

## Oc1ccc(C2(c3ccc(O)cc3)c3ccccc3-c3c(O)cccc32)cc1
HFF [9]
  Na+ ion content: 1.1e+09
HFF [15]
  Na+ ion content: 710000000
HFF [16]
  Na+ ion content: 110 nmol/dish
HFF [17]
  K+ Ion content: 67 nmol/dish
HFF [18]
  K+ Ion content: 240 nmol/dish
[19]
  K+/Na+ ratio: 0.29
HFF [20]
  K+ Ion content: 300 nmol/dish

## Oc1ccc(C2(c3ccc(O)cc3)c3ccccc3Oc3ccccc32)cc1
HFF [21]
  Na+ ion content: 270 nmol/dish
HFF [22]
  Na+ ion content: 190 nmol/dish
HFF [23]
  K+ Ion content: 240 nmol/dish
HFF [24]
  K+ Ion content: 340 nmol/dish
HFF [25]
  Na+ ion content: 290 nmol/dish
HFF [26]
  K+ Ion content: 25 nmol/dish

## Oc1ccc(C2(c3ccc(O)cc3)c3ccccc3-c3cc(O)ccc32)cc1
HFF [27]
  K+ Ion content: 3e+09
HFF [28]
  Na+ ion content: 290 nmol/dish
HFF [29]
  Na+ ion content: 800000000
HFF [30]
  Na+ ion content: 1200000000
HFF [31]
  K+ Ion content: 270 nmol/dish
HFF [32]
  K+ Ion content: 100 nmol/dish
HFF [6]
  K+ Ion content: 520000000
HFF [7]
  Na+ ion content: 3800000000

## C=C[C@H]1CN2CC[C@H]1C[C@H]2[C@H](O)c1ccnc2ccc(OC)cc12.Oc1ccc(C2(c3ccc(O)cc3)c3ccccc3-c3cc(O)ccc32)cc1
[1]
  K+/Na+ ratio: 0.91
HFF [6]
  K+ Ion content: 2000000000
HFF [7]
  Na+ ion content: 2200000000
